B1: Osa-1-4 twister ribozyme (parent)
chain: CCGCCUAACACUGCCAAUGCCGGUCCCAAGCCCGGAUAAAAGUGGAGGGGGCGG

Variants of: B1
Assay: self-cleavage, relative activity (ratio to wild type); higher = more cleavage; co-transcriptional
Summary of the method: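 In vitro transcription at 37 °C for 2 h allowed the twister ribozyme to cleave itself as it was made. Its 54-nucleotide Oryza sativa template had been synthesised with 97 % wild-type base and 1 % of each other base at the 48 positions downstream of the cleavage site. A template-switching oligonucleotide was used for reverse transcription, followed by PCR amplification and deep sequencing. Whether reads carried upstream sequence set the cleavage status, and relative activity is the fraction cleaved normalised to wild type.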

| Variant | self-cleavage |
| --- | --- |
| CCGCCUAACACUGCCAAUGCCGGUCCCAUGCCCGGAUAAAAGUGGAGGGCGCGG | 0.04 |
| CCGCCUAACACUGCCAAUGCCGGUCCCAUGCCCGGAUAAAAGUGGAGGGUGCGG | 0.09 |
| CCGCCUAACACUGCCAAUGCCGGUCCCAUGCCCGGAUAAAAGUGGAGGGAGCGG | 0.13 |
| CCGCCUAACACUGCCAAUGCAGGUCCCAUGCCCGGAUAAAAGUGGAGGGGGCGG | 0.05 |
| CCGCCUAACACUGCCAAUGCUGGUCCCAUGCCCGGAUAAAAGUGGAGGGGGCGG | 0.15 |
| CCGCCUAACACUGCCAAUGCGGGUCCCAUGCCCGGAUAAAAGUGGAGGGGGCGG | 0.04 |
| CCGCCUAACACUGCCAAUGCCGGUCCCAUGCCCGGAUAAAAGUCGAGGGGGCGG | 0.12 |
| CCGCCUAACACUGCCAAUGCCGGUCCCAUGCCCGGAUAAAAGUAGAGGGGGCGG | 0.06 |
| CCGCCUAACACUGCCAAUGCCGGUCCCAUGCCCGGAUAAAAGUUGAGGGGGCGG | 0.07 |
| CCGCCUAACACUGCCAAUGCCGGUCCCAUUCCCGGAUAAAAGUGGAGGGGGCGG | 0.03 |
| CCGCCUAACACUGCCAAUGCCGGUCCCAUACCCGGAUAAAAGUGGAGGGGGCGG | 0.03 |
| CCGCCUAACACUGCCAAUGCCGGUCCCAUCCCCGGAUAAAAGUGGAGGGGGCGG | 0.02 |
| CCGCCUAACACUGCCAAUGCCGGUCUCAUGCCCGGAUAAAAGUGGAGGGGGCGG | 0.07 |
| CCGCCUAACACUGCCAAUGCCGGUCACAUGCCCGGAUAAAAGUGGAGGGGGCGG | 0.03 |
| CCGCCUAACACUGCCAAUGCCGGUCGCAUGCCCGGAUAAAAGUGGAGGGGGCGG | 0.05 |
| CCGCCUAACACUGCCAAUGCCGGUCCCAUGCCCGCAUAAAAGUGGAGGGGGCGG | 0.04 |
| CCGCCUAACACUGCCAAUGCCGGUCCCAUGCCCGAAUAAAAGUGGAGGGGGCGG | 0.11 |
| CCGCCUAACACUGCCAAUGCCGGUCCCAUGCCCGUAUAAAAGUGGAGGGGGCGG | 0.09 |
| CCGCCUAACACUGCCAAUGCCGGUCCCAUGCCCGGAUAAAAGUGCAGGGGGCGG | 0.03 |
| CCGCCUAACACUGCCAAUGCCGGUCCCAUGCCCGGAUAAAAGUGAAGGGGGCGG | 0.03 |
| CCGCCUAACACUGCCAAUGCCGGUCCCAUGCCCGGAUAAAAGUGUAGGGGGCGG | 0.03 |
| CCGCCUAACACUGCCAAUGCCGGUCCCAUGCCUGGAUAAAAGUGGAGGGGGCGG | 0.08 |
| CCGCCUAACACUGCCAAUGCCGGUCCCAUGCCGGGAUAAAAGUGGAGGGGGCGG | 0.04 |
| CCGCCUAACACUGCCAAUGCCGGUCCCAUGCCAGGAUAAAAGUGGAGGGGGCGG | 0.04 |
| CCGCCUAACACUGCCAAUGCCGGUUCCAUGCCCGGAUAAAAGUGGAGGGGGCGG | 0.1 |

| Variant | self-cleavage |
| --- | --- |
| CCGCCUAACACUGCCAAUGCCGGUGCCAUGCCCGGAUAAAAGUGGAGGGGGCGG | 0.05 |
| CCGCCUAACACUGCCAAUGCCGGUACCAUGCCCGGAUAAAAGUGGAGGGGGCGG | 0.03 |
| CCGCCUAACACUGCCAAUGCCGGUCCCAUGCCCGGAUAAAAGUGGAGGGGGGGG | 0.12 |
| CCGCCUAACACUGCCAAUGCCGGUCCCAUGCCCGGAUAAAAGUGGAGGGGGAGG | 0.08 |
| CCGCCUAACACUGCCAAUGCCGGUCCCAUGCCCGGAUAAAAGUGGAGGGGGUGG | 0.19 |
| CCGCCUAACACUGCCAAUGCCGAUCCCAUGCCCGGAUAAAAGUGGAGGGGGCGG | 0.08 |
| CCGCCUAACACUGCCAAUGCCGCUCCCAUGCCCGGAUAAAAGUGGAGGGGGCGG | 0.03 |
| CCGCCUAACACUGCCAAUGCCGUUCCCAUGCCCGGAUAAAAGUGGAGGGGGCGG | 0.03 |
| CCGCCUAACACUGCCAAUGCCGGUCCCAUGCCCCGAUAAAAGUGGAGGGGGCGG | 0.05 |
| CCGCCUAACACUGCCAAUGCCGGUCCCAUGCCCAGAUAAAAGUGGAGGGGGCGG | 0.07 |
| CCGCCUAACACUGCCAAUGCCGGUCCCAUGCCCUGAUAAAAGUGGAGGGGGCGG | 0.05 |
| CCGCCUAACACUGCGAAUGCCGGUCCCAUGCCCGGAUAAAAGUGGAGGGGGCGG | 0.09 |
| CCGCCUAACACUGCAAAUGCCGGUCCCAUGCCCGGAUAAAAGUGGAGGGGGCGG | 0.04 |
| CCGCCUAACACUGCUAAUGCCGGUCCCAUGCCCGGAUAAAAGUGGAGGGGGCGG | 0.07 |
| CCGCCUAACACUGCCAAUGCCAGUCCCAUGCCCGGAUAAAAGUGGAGGGGGCGG | 0.12 |
| CCGCCUAACACUGCCAAUGCCUGUCCCAUGCCCGGAUAAAAGUGGAGGGGGCGG | 0.08 |
| CCGCCUAACACUGCCAAUGCCCGUCCCAUGCCCGGAUAAAAGUGGAGGGGGCGG | 0.04 |
| CCGCCUAACACUGCCAAUGCCGGUCCCAUGCCCGGAUAAAAGUGGAGGGGACGG | 0.06 |
| CCGCCUAACACUGCCAAUGCCGGUCCCAUGCCCGGAUAAAAGUGGAGGGGUCGG | 0.04 |
| CCGCCUAACACUGCCAAUGCCGGUCCCAUGCCCGGAUAAAAGUGGAGGGGCCGG | 0.05 |
| CCGCCUAACACUACCAAUGCCGGUCCCAUGCCCGGAUAAAAGUGGAGGGGGCGG | 0.04 |
| CCGCCUAACACUCCCAAUGCCGGUCCCAUGCCCGGAUAAAAGUGGAGGGGGCGG | 0.01 |
| CCGCCUAACACUUCCAAUGCCGGUCCCAUGCCCGGAUAAAAGUGGAGGGGGCGG | 0.02 |
| CCGCCUAACACUGCCAAUUCCGGUCCCAUGCCCGGAUAAAAGUGGAGGGGGCGG | 0.05 |
| CCGCCUAACACUGCCAAUCCCGGUCCCAUGCCCGGAUAAAAGUGGAGGGGGCGG | 0.03 |

| Variant | self-cleavage |
| --- | --- |
| CCGCCUAACACUGCCAAUACCGGUCCCAUGCCCGGAUAAAAGUGGAGGGGGCGG | 0.05 |
| CCGCCUAACACUGCCAAUGCCGGUCCCAUGCCCGGAUAAAAGUGGAAGGGGCGG | 0.03 |
| CCGCCUAACACUGCCAAUGCCGGUCCCAUGCCCGGAUAAAAGUGGAUGGGGCGG | 0.03 |
| CCGCCUAACACUGCCAAUGCCGGUCCCAUGCCCGGAUAAAAGUGGACGGGGCGG | 0.03 |
| CCGCCUAACACUGCCAAUGCCGGUCCCAUGCCCGGAUAAAAGUGGUGGGGGCGG | 0.04 |
| CCGCCUAACACUGCCAAUGCCGGUCCCAUGCCCGGAUAAAAGUGGGGGGGGCGG | 0.04 |
| CCGCCUAACACUGCCAAUGCCGGUCCCAUGCCCGGAUAAAAGUGGCGGGGGCGG | 0.02 |
| CCGCCUAACACUGUCAAUGCCGGUCCCAUGCCCGGAUAAAAGUGGAGGGGGCGG | 0.05 |
| CCGCCUAACACUGACAAUGCCGGUCCCAUGCCCGGAUAAAAGUGGAGGGGGCGG | 0.03 |
| CCGCCUAACACUGGCAAUGCCGGUCCCAUGCCCGGAUAAAAGUGGAGGGGGCGG | 0.04 |
| CCGCCUAACACUGCCAAUGCCGGUCCCAUGCCCGGAUAAAAUUGGAGGGGGCGG | 0.03 |
| CCGCCUAACACUGCCAAUGCCGGUCCCAUGCCCGGAUAAAACUGGAGGGGGCGG | 0.04 |
| CCGCCUAACACUGCCAAUGCCGGUCCCAUGCCCGGAUAAAAAUGGAGGGGGCGG | 0.06 |
| CCGCCUAACACUGCCAAUGCCGGUCCCAUGCCCGGAUAACAGUGGAGGGGGCGG | 0.03 |
| CCGCCUAACACUGCCAAUGCCGGUCCCAUGCCCGGAUAAUAGUGGAGGGGGCGG | 0.06 |
| CCGCCUAACACUGCCAAUGCCGGUCCCAUGCCCGGAUAAGAGUGGAGGGGGCGG | 0.08 |
| CCGCCUAACACUGCCAAUGCCGGUCCCAUGACCGGAUAAAAGUGGAGGGGGCGG | 0.02 |
| CCGCCUAACACUGCCAAUGCCGGUCCCAUGGCCGGAUAAAAGUGGAGGGGGCGG | 0.03 |
| CCGCCUAACACUGCCAAUGCCGGUCCCAUGUCCGGAUAAAAGUGGAGGGGGCGG | 0.06 |
| CCGCCUAACACUGCCAAUGUCGGUCCCAUGCCCGGAUAAAAGUGGAGGGGGCGG | 0.21 |
| CCGCCUAACACUGCCAAUGGCGGUCCCAUGCCCGGAUAAAAGUGGAGGGGGCGG | 0.03 |
| CCGCCUAACACUGCCAAUGACGGUCCCAUGCCCGGAUAAAAGUGGAGGGGGCGG | 0.12 |
| CCGCCUAACAGUGCCAAUGCCGGUCCCAUGCCCGGAUAAAAGUGGAGGGGGCGG | 0.04 |
| CCGCCUAACAAUGCCAAUGCCGGUCCCAUGCCCGGAUAAAAGUGGAGGGGGCGG | 0.05 |
| CCGCCUAACAUUGCCAAUGCCGGUCCCAUGCCCGGAUAAAAGUGGAGGGGGCGG | 0.08 |

| Variant | self-cleavage |
| --- | --- |
| CCGCCUAACACUGCCAAUGCCGGUCCCAUGCCCGGAUAUAAGUGGAGGGGGCGG | 0.07 |
| CCGCCUAACACUGCCAAUGCCGGUCCCAUGCCCGGAUACAAGUGGAGGGGGCGG | 0.05 |
| CCGCCUAACACUGCCAAUGCCGGUCCCAUGCCCGGAUAGAAGUGGAGGGGGCGG | 0.07 |
| CCGCCUAACACUGCCAAUGCCGGUCCCAUGCCCGGAUAAAAGUGGAGGCGGCGG | 0.04 |
| CCGCCUAACACUGCCAAUGCCGGUCCCAUGCCCGGAUAAAAGUGGAGGAGGCGG | 0.03 |
| CCGCCUAACACUGCCAAUGCCGGUCCCAUGCCCGGAUAAAAGUGGAGGUGGCGG | 0.02 |
| CCGCCUAACACUGCCAAUGCCGGUCCCAUGCGCGGAUAAAAGUGGAGGGGGCGG | 0.03 |
| CCGCCUAACACUGCCAAUGCCGGUCCCAUGCACGGAUAAAAGUGGAGGGGGCGG | 0.04 |
| CCGCCUAACACUGCCAAUGCCGGUCCCAUGCUCGGAUAAAAGUGGAGGGGGCGG | 0.03 |
| CCGCCUAACACUGCCAAUGCCGGUCCCAUGCCCGGAUAAAAGUGGAGGGGGCAG | 0.07 |
| CCGCCUAACACUGCCAAUGCCGGUCCCAUGCCCGGAUAAAUGUGGAGGGGGCGG | 0.2 |
| CCGCCUAACACUGCCAAUGCCGGUCCCAUGCCCGGAUAAACGUGGAGGGGGCGG | 0.13 |
| CCGCCUAACACUGCCAAUGCCGGUCCCAUGCCCGGAUAAAGGUGGAGGGGGCGG | 0.06 |
| CCGCCUAACACUGCCAAUGCCGGUCCCAUGCCCGGAUAAAAGUGGAGCGGGCGG | 0.03 |
| CCGCCUAACACUGCCAAUGCCGGUCCCAUGCCCGGAUAAAAGUGGAGAGGGCGG | 0.03 |
| CCGCCUAACACUGCCAAUGCCGGUCCCAUGCCCGGAUAAAAGUGGAGUGGGCGG | 0.03 |
| CCGCCUAAGACUGCCAAUGCCGGUCCCAUGCCCGGAUAAAAGUGGAGGGGGCGG | 0.07 |
| CCGCCUAAAACUGCCAAUGCCGGUCCCAUGCCCGGAUAAAAGUGGAGGGGGCGG | 0.03 |
| CCGCCUAAUACUGCCAAUGCCGGUCCCAUGCCCGGAUAAAAGUGGAGGGGGCGG | 0.05 |
| CCGCCUAACACUGCCAAUGCCGGUCCAAUGCCCGGAUAAAAGUGGAGGGGGCGG | 0.03 |
| CCGCCUAACACUGCCAAUGCCGGUCCGAUGCCCGGAUAAAAGUGGAGGGGGCGG | 0.05 |
| CCGCCUAACACUGCCAAUGCCGGUCCUAUGCCCGGAUAAAAGUGGAGGGGGCGG | 0.08 |

— the RNAGym collection of RNA variant scans (doi:10.1002/anie.201605470)
